From PubChem BioAssay
Activity calls are given as the source filed them.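 How the source made its calls, unless noted: active means viability at or under a set limit in both replicates, limit being median viability minus 3 SD (cut at about 48% in these data, passing the limit was not always enough); inconclusive means at or under the limit in just one replicate; inactive means at or above the limit in both replicates.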

Assays:
[1] = Her2 expression decrease, cell viability multiplex – SKBR3 breast tumor cells, AlphaScreen, ATP viability, primary screen (AID 461;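 active means Her2 level under about 52% in both replicate screens, with viability over 70% of control, limit read from the data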;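 on Her2 level: lower value means less Her2 protein in the cells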;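 on viability: percent of carrier control wells set as 100% viability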); conditions: SKBR3 Her2 protein level, 18-24 h, measured here: SKBR3 viability, ATP luminescence, at 10 µM
[2] = target: Receptor tyrosine-protein kinase erbB-2 (Homo sapiens) (UniProt P04626); experiment: as above; conditions: 18-24 h, at 10 µM, stronger effect = lower value
Chain of Receptor tyrosine-protein kinase erbB-2 (Homo sapiens) (P04626 whole entry, looked up): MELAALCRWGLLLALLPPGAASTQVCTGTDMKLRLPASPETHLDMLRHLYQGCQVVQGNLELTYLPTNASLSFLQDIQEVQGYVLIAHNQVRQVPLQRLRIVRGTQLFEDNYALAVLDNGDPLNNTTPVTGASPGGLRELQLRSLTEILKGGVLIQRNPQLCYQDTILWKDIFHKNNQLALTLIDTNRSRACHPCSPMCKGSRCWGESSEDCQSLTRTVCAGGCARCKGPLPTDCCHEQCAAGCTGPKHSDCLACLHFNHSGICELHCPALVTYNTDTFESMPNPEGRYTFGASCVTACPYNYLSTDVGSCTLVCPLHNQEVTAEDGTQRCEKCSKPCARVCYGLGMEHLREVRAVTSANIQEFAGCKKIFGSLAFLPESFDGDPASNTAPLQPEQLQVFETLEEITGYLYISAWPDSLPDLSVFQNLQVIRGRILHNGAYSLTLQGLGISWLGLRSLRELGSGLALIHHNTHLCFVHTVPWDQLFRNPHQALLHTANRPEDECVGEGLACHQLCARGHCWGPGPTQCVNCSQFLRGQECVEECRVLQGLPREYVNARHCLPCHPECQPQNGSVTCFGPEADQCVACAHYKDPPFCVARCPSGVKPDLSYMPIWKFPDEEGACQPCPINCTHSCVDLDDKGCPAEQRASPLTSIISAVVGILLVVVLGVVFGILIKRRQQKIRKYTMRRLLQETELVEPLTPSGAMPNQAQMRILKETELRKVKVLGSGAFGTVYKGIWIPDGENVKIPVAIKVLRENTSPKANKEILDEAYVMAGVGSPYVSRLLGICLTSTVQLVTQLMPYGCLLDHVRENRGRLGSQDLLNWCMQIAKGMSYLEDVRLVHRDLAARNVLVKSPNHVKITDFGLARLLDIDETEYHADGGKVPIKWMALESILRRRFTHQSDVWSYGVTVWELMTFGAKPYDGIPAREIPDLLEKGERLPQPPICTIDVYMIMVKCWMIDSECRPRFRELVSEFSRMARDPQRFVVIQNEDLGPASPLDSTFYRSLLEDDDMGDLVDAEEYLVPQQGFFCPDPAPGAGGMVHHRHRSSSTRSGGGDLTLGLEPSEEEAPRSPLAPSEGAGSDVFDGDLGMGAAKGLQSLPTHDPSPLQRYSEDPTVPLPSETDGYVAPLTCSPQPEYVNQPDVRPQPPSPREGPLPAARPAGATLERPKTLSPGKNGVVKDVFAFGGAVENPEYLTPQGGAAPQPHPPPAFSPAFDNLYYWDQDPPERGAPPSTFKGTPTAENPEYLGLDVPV

[3] = reduced viability of SK-BR-3 breast cancer cells – cell-based, 24 h, human, pilot screen (AID 572;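 active means viability at or below 10% of carrier control in both of two separate runs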;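 further: compound exposure lasted between 18 and 24 h rather than exactly 24 h; 100% = carrier-treated control wells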); conditions: SK-BR-3 viability, CellTiter-Glo luminescence, at 10 µM, stronger effect = lower value
[4] = HUVEC growth inhibition – cell-based, human, primary screen (AID 575;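 active means viability at or below 30% in both replicate assays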;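 further: 100% = median of untreated cell wells with 0.1% DMSO on each plate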); conditions: HUVEC proliferation, CellTiter-Glo luminescence, 72 h; at 10 µM; stronger effect = lower value
Summary of the method: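 material = primary HUVEC, no more than 12 passages | input = 1250 cells per well | controls = vehicle and MePR control wells | measured by = CTG luminescence | times = 72 h compound incubation | format = collagen-coated 384-well format | read-out = % viability vs DMSO wells | doses = single 10 µM dose, 0.1% DMSO, from 5x medium stock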

[5] = H69AR cell proliferation blockers – human, duplicate replicates, primary screen (AID 580); conditions: H69AR lung tumor cells viability, ATP luminescence, 72 h; at 10 µM; stronger effect = lower value;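 further: 100% = mean luminescence of untreated wells and 0% = no signal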
[6] = MRP1 drug-resistance reversers in H69AR cells – cell-based, doxorubicin co-treatment, pilot screen (AID 601;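 active means viability loss from added drug above about 55%, and viability with drug at most 40%, in both replicates, limit read from the data, passing the limit was not always enough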); conditions: CellTiter-Glo, 72 h, at 10 µM; for differential viability (reversal): stronger effect = higher value
[7] = yeast transport mutant growth inhibition pilot in 384-well plates, post-Golgi transport modulator project (AID 636; in the data active means inhibition above about 31%); conditions: absorbance 615 nm, about 18 h, stronger effect = higher value
[8] = growth suppression of yeast trafficking mutant, preliminary HTS, modulators of trafficking downstream of Golgi apparatus project, 1536-format plate, OD 615 nm (AID 637; in the data active means inhibition above about 30%); conditions: yeast transport mutant growth, absorbance 615 nm, 18 h; stronger effect = higher value
[9] = H69AR cells + 2 uM doxorubicin, measured here: viability with 2 uM doxorubicin, stronger effect = lower value
[10] = H69AR cells, compound alone cytotoxicity

Structure (SMILES) | viability [1] [%] | Her2 level [2] | viability [3] | viability [4] | viability [5] | differential viability (reversal) ([6]; H69AR cells + 2 uM doxorubicin) | viability [6, 9] [%] | viability [6, 10] [%] | inhibition [7] | inhibition [8]
CCOC(=O)N1CCN(S(=O)(=O)c2cc(C)c(C)cc2C)CC1 | 96.5 | 87% (inactive) | 96.5% (inactive) | 104% (inactive) | 95.3% (inactive) | 6.04% (inactive) | 89.3 | 95.3 | -4.34% (inactive) | 2.22% (inactive)
O=C(CCS(=O)(=O)c1cc(Br)cc2c1N(C(=O)C1CC1)CC2)NCC1CCCO1 (stereo not given) | 122 | 110% (inactive) | 122% (inactive) | 95.5% (inactive) | 81.8% (inactive) | -3.57% (inactive) | 85.4 | 81.8 | 0.51% (inactive) | 11.8% (inactive)
CCn1c(SC)nc2c(c1=O)SC(C)C2 (stereo not given) | 111 | 110% (inactive) | 111% (inactive) | 113% (inactive) | 98.4% (inactive) | 17.2% (inactive) | 81.2 | 98.4 | -4.67% (inactive) | 1.8% (inactive)
CCc1ccc(CN(C)CCc2ccccn2)cc1 | 108 | 86% (inactive) | 108% (inactive) | 106% (inactive) | 102% (inactive) | 16.7% (inactive) | 85.8 | 102 | -5.62% (inactive) | -3.02% (inactive)
CC1=C(C(=O)OCCOC(C)C)C(c2cc3c(cc2Br)OCO3)C2=C(CCCC2=O)N1 (stereo not given) | 102 | 111% (inactive) | 102% (inactive) | 86.2% (inactive) | 80.8% (inactive) | 1.89% (inactive) | 78.9 | 80.8 | -2.8% (inactive) | 6.07% (inactive)
COc1cccc(Oc2cn[nH]c2-c2ccc(O)cc2O)c1 | 104 | 122% (inactive) | 104% (inactive) | 65.9% (inactive) | 89.5% (inactive) | -8.96% (inactive) | 98.4 | 89.5 | 0.26% (inactive) | -5% (inactive)
Cc1ccc(-n2c(=O)c(C#N)cc3c(=O)n4ccccc4nc32)cc1 | 100 | 84.5% (inactive) | 100% (inactive) | 62.1% (inactive) | 97% (inactive) | 7.35% (inactive) | 89.6 | 97 | -4.59% (inactive) | 2.06% (inactive)
COc1ccc(OCCCC(=O)Nc2ccc3c(c2)OCCO3)cc1 | 99.5 | 93.5% (inactive) | 99.5% (inactive) | 81.8% (inactive) | 82.7% (inactive) | -3.62% (inactive) | 86.3 | 82.7 | -6.76% (inactive) | -6.83% (inactive)
c1ccc2c(c1)CNC1(CCCCC1)C2 | 103 | 94.5% (inactive) | 103% (inactive) | 103% (inactive) | 102% (inactive) | 12.9% (inactive) | 88.6 | 102 | -8.63% (inactive) | 1.27% (inactive)
O=C(NC1CCN(Cc2nnnn2CCc2ccccc2)CC1)c1ccccc1F | 81.5 | 96% (inactive) | 81.5% (inactive) | 85.4% (inactive) | 86.5% (inactive) | -11.7% (inactive) | 98.3 | 86.5 | 0.13% (inactive) | -0.5% (inactive)
CCCn1c(-c2ccc(F)cc2)cnc1SCC(=O)O | 128 | 98.5% (inactive) | 128% (inactive) | 101% (inactive) | 84.8% (inactive) | 3.56% (inactive) | 81.2 | 84.8 | -3.33% (inactive) | 2.79% (inactive)
COc1ccc(-c2cc(C(=O)Nc3ccc(C)cc3)no2)cc1 | 121 | 114% (inactive) | 121% (inactive) | 109% (inactive) | 99.1% (inactive) | 9.35% (inactive) | 89.7 | 99.1 | -3.11% (inactive) | 41% (active)
Cc1coc2cc3oc(=O)c4c(c3cc12)CCC4 | 111 | 81.5% (inactive) | 111% (inactive) | 85.1% (inactive) | 104% (inactive) | 6.42% (inactive) | 97.2 | 104 | -2.7% (inactive) | -2.86% (inactive)
CCOC(=O)C1CCN(C(=O)C2CCN(S(=O)(=O)c3cc(Cl)ccc3Cl)CC2)CC1 | 92 | 91% (inactive) | 92% (inactive) | 115% (inactive) | 89.4% (inactive) | 20.7% (inactive) | 68.7 | 89.4 | -5.07% (inactive) | 0.48% (inactive)
OC1C[N+]2(CCCCC2)C1 | 98 | 82% (inactive) | 98% (inactive) | 99.6% (inactive) | 109% (inactive) | 13% (inactive) | 95.6 | 109 | -4.8% (inactive) | -3.23% (inactive)
CC(C)(C)C(=O)Cn1c[n+](N)cn1 | 103 | 86% (inactive) | 103% (inactive) | 86.1% (inactive) | 96.9% (inactive) | 4.54% (inactive) | 92.4 | 96.9 | -4.67% (inactive) | 0.49% (inactive)
Cc1nc2c3cnn(-c4ccccc4)c3ncn2n1 | 104 | 86% (inactive) | 104% (inactive) | 79.6% (inactive) | 96.7% (inactive) | 14.2% (inactive) | 82.5 | 96.7 | -3.87% (inactive) | 1.64% (inactive)
CCOc1nc2ccccc2nc1NS(=O)(=O)c1ccccc1 | 83 | 75% (inactive) | 83% (inactive) | 91.3% (inactive) | 88.5% (inactive) | 0.49% (inactive) | 88 | 88.5 | -2.24% (inactive) | 3.82% (inactive)
Cc1ccc(C(=O)OCC(=O)c2ccc(Cl)s2)s1 | 93.5 | 101% (inactive) | 93.5% (inactive) | 96% (inactive) | 97.4% (inactive) | 6.55% (inactive) | 90.8 | 97.4 | -0.93% (inactive) | -10.3% (inactive)
CCOC(=O)C1CCCN(C(=O)c2cc3c(=O)n4cccc(C)c4nc3n2C)C1 (stereo not given) | 106 | 77% (inactive) | 106% (inactive) | 108% (inactive) | 94.3% (inactive) | 5.81% (inactive) | 88.4 | 94.3 | -7.3% (inactive) | 2.7% (inactive)
Cc1cc(NC(=O)Cc2cn3ccsc3n2)n(-c2ccccc2)n1 | 91 | 103% (inactive) | 91% (inactive) | 91.8% (inactive) | 94.9% (inactive) | 5.08% (inactive) | 89.9 | 94.9 | -0.64% (inactive) | 0.33% (inactive)
O=C1CSC(c2cn(-c3ccccc3)nc2-c2ccccc2)N1Cc1ccco1 (stereo not given) | 97 | 110% (inactive) | 97% (inactive) | 63.1% (inactive) | 88.3% (inactive) | 17.7% (inactive) | 70.6 | 88.3 | 0.92% (inactive) | 3.55% (inactive)
CCOC(=O)N1CCN(C(=O)CSc2nnc(-c3cc(OC)cc(OC)c3)o2)CC1 | 86.5 | 75.5% (inactive) | 86.5% (inactive) | 92.7% (inactive) | 85.7% (inactive) | -3.85% (inactive) | 89.5 | 85.7 | -5.66% (inactive) | -1% (inactive)
CC(=O)O[C@H]1CSC[C@H]1NC(=O)c1ccccc1 | 98.5 | 97% (inactive) | 98.5% (inactive) | 101% (inactive) | 99.8% (inactive) | 11% (inactive) | 88.8 | 99.8 | -2.13% (inactive) | -1.77% (inactive)
Cc1ccc(S(=O)(=O)NCC(=O)N(CC(=O)NC2CCCCC2)Cc2ccco2)cc1 | 135 | 100% (inactive) | 135% (inactive) | 91% (inactive) | 93.9% (inactive) | 2.62% (inactive) | 91.3 | 93.9 | -5.87% (inactive) | 4.76% (inactive)
CCOC(=O)N1CCN(C(=O)CCc2ccc(S(=O)(=O)NCCc3ccccc3)cc2)CC1 | 89.5 | 102% (inactive) | 89.5% (inactive) | 87.2% (inactive) | 101% (inactive) | 17.6% (inactive) | 83.1 | 101 | -0.13% (inactive) | -4% (inactive)
C=CCOc1nc(N(C)C)nc(N(C)C)n1 | 92.5 | 87% (inactive) | 92.5% (inactive) | 93.9% (inactive) | 98.2% (inactive) | 9.33% (inactive) | 88.8 | 98.2 | -4.67% (inactive) | 1.31% (inactive)
Cc1ccc(Cn2c(NCCc3ccccc3)nc3c2c(=O)n(C)c(=O)n3C)cc1 | 82.5 | 75% (inactive) | 82.5% (inactive) | 73.5% (inactive) | 91.9% (inactive) | 3.77% (inactive) | 88.1 | 91.9 | -10% (inactive) | -2.7% (inactive)
COc1ccccc1CNS(=O)(=O)c1ccc(NC(C)=O)cc1 | 94.5 | 84% (inactive) | 94.5% (inactive) | 106% (inactive) | 92.9% (inactive) | -7.69% (inactive) | 101 | 92.9 | -5.73% (inactive) | 2.22% (inactive)
